How the values were obtained:
[1] = biological target: Voltage-gated inwardly rectifying potassium channel KCNH2 (Homo sapiens, UniProt Q12809); test: Activity at human ERG at 33 uM
Salmonella typhimurium = test: Genotoxicity in Salmonella typhimurium by Ames test; type: toxicity, organism-based; conditions: salmonella enterica subsp. enterica serovar typhimurium
[2] = AUC in C57B6 mouse at 10 mg/kg, po; type: ADME, organism-based; set-up: dose 10 mg/kg, route oral; conditions: plasma
Outline: (§1)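 Male C57B6 mice. IV dose of 2 mg/kg in 50% DMSO/50% PEG200. Oral dose of 10 mg/kg in 2% Tween/0.5% methyl cellulose in water. Values are PK parameters from the iv and po arms.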

[3] = AUC in Beagle dog at 2 mg/kg, iv; type: ADME, organism-based, Canis lupus familiaris; set-up: dose 2 mg/kg, route intravenous; conditions: plasma
Outline: (§2)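 Male dogs were given 2 mg/kg intravenously in 50% DMSO/50% PEG200.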

[4] = biological target: 11-beta-hydroxysteroid dehydrogenase 1 (Homo sapiens, UniProt P28845); test: Inhibition of human 11beta-HSD1 expressed in CHO cells using cortisone as substrate incubated for 30 mins prior to substrate addition measured after 120 mins by chemiluminescence assay
Rattus norvegicus = test: Toxicity in rat at 200 to 2000 mg/kg; type: organism-based; set-up: dose 200-2000 mg/kg; conditions: in vivo
Outline: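 14-day safety assessment and metabolism study in rats at 200, 600 and 2000 mg/kg.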

[5] = biological target: T1, Peroxisome proliferator-activated receptor alpha (Homo sapiens, UniProt Q07869); test: Inhibition of PPARalpha (unknown origin)
T1 sequence (Q07869 whole entry): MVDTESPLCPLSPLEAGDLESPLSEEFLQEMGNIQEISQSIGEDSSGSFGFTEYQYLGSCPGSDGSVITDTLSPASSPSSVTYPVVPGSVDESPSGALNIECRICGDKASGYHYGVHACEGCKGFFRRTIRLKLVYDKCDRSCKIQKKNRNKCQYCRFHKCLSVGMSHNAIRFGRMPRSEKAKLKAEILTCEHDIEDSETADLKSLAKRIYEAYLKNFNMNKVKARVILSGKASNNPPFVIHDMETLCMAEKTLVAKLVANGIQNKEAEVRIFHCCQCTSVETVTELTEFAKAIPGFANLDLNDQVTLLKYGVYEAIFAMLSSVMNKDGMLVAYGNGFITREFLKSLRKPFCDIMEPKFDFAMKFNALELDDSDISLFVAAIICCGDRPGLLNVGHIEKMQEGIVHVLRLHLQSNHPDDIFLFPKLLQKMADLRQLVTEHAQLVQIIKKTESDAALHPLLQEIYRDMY

Mus musculus [6] = species: Mus musculus; test: Antidiabetic activity in C57B6 DIO mouse assessed as reduction in fasting glucose level at 0.3 mg/g of food after 31 days by HPLC analysis relative to untreated control; type: functional; set-up: scale not given: the % may be the effect or the level left
Outline: (§3)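 Male C57B6 mice, 5.5–7 months old, kept on a 35.5% fat diet for 4 months. Compound was mixed into food at 0.3 mg drug/g food for 31 days. Controls received diet 12492. Glucose and insulin were measured fed and fasting.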

[7] = Half life in mouse liver microsomes; type: ADME, Microsome
[8] = Oral bioavailability in C57B6 mouse at 10 mg/kg; type: ADME, organism-based; conditions: in vivo; outline: as §1
[9] = biological target: 11-beta-hydroxysteroid dehydrogenase 1 (Mus musculus, UniProt P50172); test: Inhibition of mouse 11beta-HSD1 expressed in CHO cells […] incubated for 30 mins prior to substrate addition measured after 120 mins by chemiluminescence assay in presence of 10% human serum; type: cell-based
Outline: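 Cell-based assay with 10% (v/v) human serum in the culture medium. Run in duplicate, with 11-point 2-fold dilutions giving the IC50. Lower threshold was 10 nM.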

[10] = Half life in C57B6 mouse at 2 mg/kg, iv; type: ADME, organism-based; set-up: dose 2 mg/kg, route intravenous; conditions: in vivo; outline: as §1
[11] = AUC in Sprague-Dawley rat at 10 mg/kg, po; type: ADME, organism-based; set-up: dose 10 mg/kg, route oral; conditions: plasma
Outline: (§4)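 SD rats received 2 mg/kg iv in 50% DMSO/50% PEG200, or 10 mg/kg po in 2% Tween/0.5% methyl cellulose in water. PK parameters come from each route.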

[12] = Cmax in Beagle dog at 5 mg/kg, po; conditions: in vivo
[13] = biological target: T2, Peroxisome proliferator-activated receptor gamma (Homo sapiens, UniProt P37231); test: Inhibition of PPARgamma (unknown origin)
T2 sequence (P37231 whole entry): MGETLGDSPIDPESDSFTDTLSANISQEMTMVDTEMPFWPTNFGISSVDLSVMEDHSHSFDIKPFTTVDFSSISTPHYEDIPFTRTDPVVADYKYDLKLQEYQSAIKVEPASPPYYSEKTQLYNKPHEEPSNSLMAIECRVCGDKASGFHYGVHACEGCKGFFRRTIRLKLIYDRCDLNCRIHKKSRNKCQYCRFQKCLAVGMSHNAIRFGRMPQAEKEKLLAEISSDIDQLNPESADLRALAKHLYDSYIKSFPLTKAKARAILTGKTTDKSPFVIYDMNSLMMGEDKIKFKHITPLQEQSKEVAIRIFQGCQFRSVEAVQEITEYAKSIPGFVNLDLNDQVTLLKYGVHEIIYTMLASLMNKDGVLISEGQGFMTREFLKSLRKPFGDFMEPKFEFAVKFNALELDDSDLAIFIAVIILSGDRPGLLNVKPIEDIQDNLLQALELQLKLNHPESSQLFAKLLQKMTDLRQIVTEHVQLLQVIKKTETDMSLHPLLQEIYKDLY

[14] = Clearance in Sprague-Dawley rat at 2 mg/kg, iv; type: ADME, organism-based; set-up: dose 2 mg/kg, route intravenous; conditions: in vivo; outline: as §4
Mus musculus [15] = species: Mus musculus; test: Toxicity in C57B6 DIO mouse assessed as elevation of alanine aminotransferase at 0.3 mg/g of food after 31 days; type: organism-based; conditions: in vivo, po, 744 h
Mus musculus [16] = species: Mus musculus; test: Toxicity in C57B6 DIO mouse assessed as elevation of aspartate aminotransferase at 0.3 mg/g of food after 31 days; type: organism-based; conditions: in vivo, po, 744 h
Mus musculus [17] = species: Mus musculus; test: Toxicity in C57B6 DIO mouse assessed as reduction of food intake at 0.3 mg/g of food after 31 days; type: organism-based; conditions: in vivo, po, 744 h
[18] = Volume of distribution at steady state in Beagle dog at 2 mg/kg, iv; type: ADME, organism-based, Canis lupus familiaris; set-up: dose 2 mg/kg, route intravenous; conditions: in vivo, read-out: Vdss; outline: as §2
Mus musculus [19] = species: Mus musculus; test: Antidiabetic activity in C57B6 DIO mouse assessed as reduction in fed glucose level at 0.3 mg/g of food after 31 days by HPLC analysis relative to untreated control; type: functional; set-up: scale not given: the % may be the effect or the level left; outline: as §3
Mus musculus [20] = species: Mus musculus; test: Antidiabetic activity in C57B6 DIO mouse assessed as reduction in fed insulin level at 0.3 mg/g of food after 31 days by HPLC analysis relative to untreated control; type: functional; set-up: scale not given: the % may be the effect or the level left; outline: as §3
[21] = Clearance in Beagle dog at 2 mg/kg, iv; type: ADME, organism-based, Canis lupus familiaris; set-up: dose 2 mg/kg, route intravenous; conditions: in vivo; outline: as §2
[22] = Volume of distribution at steady state in C57B6 mouse at 2 mg/kg, iv; type: ADME, organism-based; set-up: dose 2 mg/kg, route intravenous; conditions: in vivo, read-out: Vdss; outline: as §1
[23] = Tmax in Sprague-Dawley rat at 10 mg/kg, po; type: ADME, organism-based; set-up: dose 10 mg/kg, route oral; conditions: in vivo; outline: as §4
[24] = Cmax in Sprague-Dawley rat at 10 mg/kg, po; type: ADME, organism-based; set-up: dose 10 mg/kg, route oral; conditions: in vivo; outline: as §4
[25] = AUC in Sprague-Dawley rat at 2 mg/kg, iv; type: ADME, organism-based; set-up: dose 2 mg/kg, route intravenous; conditions: plasma; outline: as §4
[26] = Oral bioavailability in Sprague-Dawley rat at 10 mg/kg; type: ADME, organism-based; conditions: in vivo; outline: as §4
[27] = Half life in human liver microsomes; type: ADME, Microsome
[28] = Tmax in C57B6 mouse at 10 mg/kg, po; type: ADME, organism-based; set-up: dose 10 mg/kg, route oral; conditions: in vivo; outline: as §1
[29] = Half life in Beagle dog at 2 mg/kg, iv; type: ADME, organism-based, Canis lupus familiaris; set-up: dose 2 mg/kg, route intravenous; conditions: in vivo; outline: as §2

Chain of Voltage-gated inwardly rectifying potassium channel KCNH2 (Q12809 whole entry): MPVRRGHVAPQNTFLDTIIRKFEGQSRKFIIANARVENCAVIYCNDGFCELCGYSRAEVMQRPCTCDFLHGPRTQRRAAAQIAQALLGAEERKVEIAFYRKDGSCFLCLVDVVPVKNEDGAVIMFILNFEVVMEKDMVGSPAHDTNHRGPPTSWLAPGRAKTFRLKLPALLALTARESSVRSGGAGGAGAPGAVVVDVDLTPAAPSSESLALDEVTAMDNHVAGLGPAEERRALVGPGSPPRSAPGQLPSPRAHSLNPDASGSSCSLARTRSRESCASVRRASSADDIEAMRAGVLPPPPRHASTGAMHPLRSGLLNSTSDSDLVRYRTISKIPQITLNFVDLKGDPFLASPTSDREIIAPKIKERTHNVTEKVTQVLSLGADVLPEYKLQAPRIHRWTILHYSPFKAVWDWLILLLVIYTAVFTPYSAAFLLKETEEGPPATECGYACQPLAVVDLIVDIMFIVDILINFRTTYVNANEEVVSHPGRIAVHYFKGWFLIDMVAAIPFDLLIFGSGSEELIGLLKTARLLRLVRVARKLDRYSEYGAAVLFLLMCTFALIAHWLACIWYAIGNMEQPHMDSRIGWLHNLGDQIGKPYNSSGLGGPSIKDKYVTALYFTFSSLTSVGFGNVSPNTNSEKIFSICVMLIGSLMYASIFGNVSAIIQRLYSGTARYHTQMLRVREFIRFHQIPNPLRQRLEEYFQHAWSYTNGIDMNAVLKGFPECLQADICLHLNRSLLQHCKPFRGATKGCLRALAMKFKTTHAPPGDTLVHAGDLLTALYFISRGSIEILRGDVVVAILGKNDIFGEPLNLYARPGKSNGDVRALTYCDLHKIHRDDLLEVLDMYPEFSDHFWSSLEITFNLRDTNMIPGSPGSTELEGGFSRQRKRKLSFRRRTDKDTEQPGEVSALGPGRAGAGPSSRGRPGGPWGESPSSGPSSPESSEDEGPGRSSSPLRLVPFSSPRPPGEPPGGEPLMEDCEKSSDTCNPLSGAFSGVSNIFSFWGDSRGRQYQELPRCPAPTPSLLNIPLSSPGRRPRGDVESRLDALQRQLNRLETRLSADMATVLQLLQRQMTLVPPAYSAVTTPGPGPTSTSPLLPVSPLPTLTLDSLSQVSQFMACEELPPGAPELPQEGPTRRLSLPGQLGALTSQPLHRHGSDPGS
Chain of 11-beta-hydroxysteroid dehydrogenase 1 (Homo sapiens, UniProt P28845) (P28845 whole entry): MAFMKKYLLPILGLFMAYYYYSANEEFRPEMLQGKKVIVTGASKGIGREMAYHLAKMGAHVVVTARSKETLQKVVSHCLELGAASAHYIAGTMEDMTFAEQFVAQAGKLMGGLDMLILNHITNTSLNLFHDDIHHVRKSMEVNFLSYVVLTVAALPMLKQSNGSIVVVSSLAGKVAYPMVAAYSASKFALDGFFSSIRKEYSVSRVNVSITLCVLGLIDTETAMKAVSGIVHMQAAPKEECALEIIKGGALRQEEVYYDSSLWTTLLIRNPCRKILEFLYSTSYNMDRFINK
Chain of 11-beta-hydroxysteroid dehydrogenase 1 (Mus musculus, UniProt P50172) (P50172 whole entry): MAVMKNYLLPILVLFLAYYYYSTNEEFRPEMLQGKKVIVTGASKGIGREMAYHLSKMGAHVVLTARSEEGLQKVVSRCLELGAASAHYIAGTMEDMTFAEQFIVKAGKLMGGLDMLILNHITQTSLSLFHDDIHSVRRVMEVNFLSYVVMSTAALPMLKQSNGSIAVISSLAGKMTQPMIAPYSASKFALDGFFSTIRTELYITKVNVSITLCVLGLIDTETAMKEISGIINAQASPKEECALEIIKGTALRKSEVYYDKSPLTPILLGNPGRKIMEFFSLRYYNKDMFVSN

AUC [2]: 11700 ng·h/mL
AUC [3]: 32400 ng·h/mL
IC50 [4]: 10 nM
IC50 [5]: > 100000 nM
half-life [7]: > 0.5 h
bioavailability [8]: 67%
IC50 [9]: 10 nM
half-life [10]: 6.1 h
AUC [11]: 6540 ng·h/mL
Cmax [12]: 1440 ng/mL
IC50 [13]: > 100000 nM
clearance [14]: 8 mL/min/kg
Vd [18]: 1.8 L/kg
clearance [21]: 1 mL/min/kg
Vd [22]: 4.2 L/kg
Tmax [23]: 1.8 h
Cmax [24]: 656 ng/mL
AUC [25]: 4310 ng·h/mL
bioavailability [26]: 61%
half-life [27]: > 0.5 h
Tmax [28]: 2 h
half-life [29]: 20.3 h
SMILES: C[C@@H]1CN(c2ccc(F)cc2C(F)(F)F)CCN1S(=O)(=O)c1ccc([C@@](O)(C(N)=O)C(F)(F)F)s1
Activity [1]: Not Active
Activity (Salmonella typhimurium): Non-toxic
Activity (Rattus norvegicus): Non-toxic
Activity (Mus musculus [6]): 15%
Activity (Mus musculus [15]): Non-toxic
Activity (Mus musculus [16]): Non-toxic
Activity (Mus musculus [17]): Non-toxic
Activity (Mus musculus [19]): 19%
Activity (Mus musculus [20]): 44%

From ChEMBL document CHEMBL2321820, “Discovery of HSD-621 as a Potential Agent for the Treatment of Type 2 Diabetes” (ACS Med Chem Lett, 2013)
